Experimental data published in ChEMBL document CHEMBL4689842, “EUbOPEN Chemogenomics Library wave 1” (2021).
Several values for one entry are separate records, joined by “and”; a condition that tells them apart may be missing. Equal values may be shown once.

Experiments:
Assay type in all cases: toxicity, cell-based
[1] = test system: Fibroblast; assay: Incucyte cell viability with human fibroblast; details: 10 µM, compound concentration 10 uM; also: filed as whole numbers so only -1 and 0 and 1 occur
[2] = test system: Fibroblast; assay: Multiplex assay against human fibroblast
In short: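 Four dyes were applied at seeding to live cells: Hoechst33342, BioTracker Green Microtubule Cytoskeleton Dye, MitoTracker Red and Annexin V Alexa Fluor 680. Imaging after compound addition used a CQ1 microscope at 37°C and 5% CO2. CellPathfinder machine-learning gating then sorted cells into Hoechst high-intensity objects or normal cells, normal cells into healthy, pyknosed or fragmented nuclei, and pyknosed cells into mitotic or apoptotic, with tubulin, mitochondrial-mass and membrane-permeability phenotypes given as per cents of healthy-nucleus cells.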

[3] = test system: U2OS; assay: Incucyte cell viability with U2OS; details: human, 10 µM, compound concentration 10 uM; also: filed as whole numbers so only -1 and 0 and 1 occur
[4] = 0 h, replicate number 2, timepoint 0 hours
[5] = 6 h, replicate number 1, timepoint 6 hours
[6] = 12 h, replicate number 1, timepoint 12 hours
[7] = 18 h, replicate number 1, timepoint 18 hours
[8] = 24 h, replicate number 1, timepoint 24 hours
[9] = 12 h, 1 µM, compound concentration 1 uM, replicate 1
[10] = 12 h, 1 µM, compound concentration 1 uM, replicate 2
[11] = 12 h, 10 µM, compound concentration 10 uM, replicate 1
[12] = 12 h, 10 µM, compound concentration 10 uM, replicate 2
[13] = 24 h, 1 µM, compound concentration 1 uM, replicate 1
[14] = 24 h, 1 µM, compound concentration 1 uM, replicate 2
[15] = 24 h, 10 µM, compound concentration 10 uM, replicate 1
[16] = 24 h, 10 µM, compound concentration 10 uM, replicate 2
[17] = 48 h, 10 µM, compound concentration 10 uM, replicate 1
[18] = 48 h, 10 µM, compound concentration 10 uM, replicate 2
[19] = 0 h, replicate number 1, timepoint 0 hours

c1ccc(-c2oc3ncnc(NC[C@@H]4CCCO4)c3c2-c2ccccc2)cc1
Growth Rate [1, 4]: 1 | Growth Rate [1, 5]: 0 | Growth Rate [1, 6]: 0 | Growth Rate [1, 7]: 0 | Growth Rate [1, 8]: 0 | Population Apoptotic (%) [2, 9]: 77% and 68% | Population Fragmented Nuclei (%) [2, 9]: 30% and 24% | Population Healthy Nuclei (%) [2, 9]: 49% and 53% | Population Hoechst High Intensity Objects (%) [2, 9]: 11% and 13% | Population Membrane Permeable-Phenotype (%) [2, 9]: 22% and 42% | Population Mitochondria Different-Phenotype (%) [2, 9]: 7% and 16% | Population Mitotic Cells (%) [2, 9]: 22% and 31% | Population Normal (%) [2, 9]: 88% and 86% | Population Pyknosed Nuclei (%) [2, 9]: 20% and 21% | Total Cell Count [2, 9]: 123 and 267 | Population Apoptotic (%) [2, 10]: 50% and 25% | Population Fragmented Nuclei (%) [2, 10]: 35% and 48% | Population Healthy Nuclei (%) [2, 10]: 40% and 37% | Population Hoechst High Intensity Objects (%) [2, 10]: 35% and 44% | Population Membrane Permeable-Phenotype (%) [2, 10]: 29% and 27% | Population Mitochondria Different-Phenotype (%) [2, 10]: 11% and 18% | Population Mitotic Cells (%) [2, 10]: 50% and 75% | Population Normal (%) [2, 10]: 64% and 55% | Population Pyknosed Nuclei (%) [2, 10]: 23% and 13% | Population Tubulin-Different-Phenotype (%) [2, 10]: 47% and 100% | Total Cell Count [2, 10]: 65 and 52 | Population Apoptotic (%) [2, 11]: 53% | Population Fragmented Nuclei (%) [2, 11]: 20% | Population Healthy Nuclei (%) [2, 11]: 41% | Population Hoechst High Intensity Objects (%) [2, 11]: 20% | Population Membrane Permeable-Phenotype (%) [2, 11]: 21% | Population Mitochondria Different-Phenotype (%) [2, 11]: 42% | Population Mitotic Cells (%) [2, 11]: 46% | Population Normal (%) [2, 11]: 79% | Population Pyknosed Nuclei (%) [2, 11]: 37% | Population Tubulin-Different-Phenotype (%) [2, 11]: 84% | Total Cell Count [2, 11]: 99 | Population Apoptotic (%) [2, 12]: 87% | Population Fragmented Nuclei (%) [2, 12]: 14% | Population Healthy Nuclei (%) [2, 12]: 71% | Population Hoechst High Intensity Objects (%) [2, 12]: 6% | Population Membrane Permeable-Phenotype (%) [2, 12]: 34% | Population Mitochondria Different-Phenotype (%) [2, 12]: 56% | Population Mitotic Cells (%) [2, 12]: 12% | Population Normal (%) [2, 12]: 93% | Population Pyknosed Nuclei (%) [2, 12]: 14% | Population Tubulin-Different-Phenotype (%) [2, 12]: 95% | Total Cell Count [2, 12]: 61 | Population Apoptotic (%) [2, 13]: 65% and 78% | Population Fragmented Nuclei (%) [2, 13]: 19% and 29% | Population Healthy Nuclei (%) [2, 13]: 59% and 57% | Population Hoechst High Intensity Objects (%) [2, 13]: 18% and 12% | Population Membrane Permeable-Phenotype (%) [2, 13]: 17% and 16% | Population Mitotic Cells (%) [2, 13]: 34% and 21% | Population Normal (%) [2, 13]: 81% and 87% | Population Pyknosed Nuclei (%) [2, 13]: 21% and 13% | Total Cell Count [2, 13]: 254 and 121 | Population Apoptotic (%) [2, 14]: 70% and 83% | Population Fragmented Nuclei (%) [2, 14]: 43% and 66% | Population Healthy Nuclei (%) [2, 14]: 34% and 17% | Population Hoechst High Intensity Objects (%) [2, 14]: 33% and 36% | Population Membrane Permeable-Phenotype (%) [2, 14]: 13% and 28% | Population Mitotic Cells (%) [2, 14]: 30% and 16% | Population Normal (%) [2, 14]: 66% and 63% | Population Pyknosed Nuclei (%) [2, 14]: 22% and 15% | Population Tubulin-Different-Phenotype (%) [2, 14]: 66% and 100% | Total Cell Count [2, 14]: 66 and 61 | Population Apoptotic (%) [2, 15]: 76% | Population Fragmented Nuclei (%) [2, 15]: 43% | Population Healthy Nuclei (%) [2, 15]: 39% | Population Hoechst High Intensity Objects (%) [2, 15]: 25% | Population Membrane Permeable-Phenotype (%) [2, 15]: 13% | Population Mitochondria Different-Phenotype (%) [2, 15]: 51% | Population Mitotic Cells (%) [2, 15]: 23% | Population Normal (%) [2, 15]: 74% | Population Pyknosed Nuclei (%) [2, 15]: 17% | Population Tubulin-Different-Phenotype (%) [2, 15]: 82% | Total Cell Count [2, 15]: 99 | Population Apoptotic (%) [2, 16]: 100% | Population Fragmented Nuclei (%) [2, 16]: 14% | Population Healthy Nuclei (%) [2, 16]: 68% | Population Hoechst High Intensity Objects (%) [2, 16]: 10% | Population Membrane Permeable-Phenotype (%) [2, 16]: 21% | Population Mitochondria Different-Phenotype (%) [2, 16]: 56% | Population Mitotic Cells (%) [2, 16]: 0% | Population Normal (%) [2, 16]: 90% | Population Pyknosed Nuclei (%) [2, 16]: 16% | Population Tubulin-Different-Phenotype (%) [2, 16]: 81% | Total Cell Count [2, 16]: 60 | Population Apoptotic (%) [2, 17]: 60% | Population Fragmented Nuclei (%) [2, 17]: 36% | Population Healthy Nuclei (%) [2, 17]: 51% | Population Hoechst High Intensity Objects (%) [2, 17]: 14% | Population Membrane Permeable-Phenotype (%) [2, 17]: 13% | Population Mitochondria Different-Phenotype (%) [2, 17]: 55% | Population Mitotic Cells (%) [2, 17]: 40% | Population Normal (%) [2, 17]: 85% | Population Pyknosed Nuclei (%) [2, 17]: 11% | Population Tubulin-Different-Phenotype (%) [2, 17]: 95% | Total Cell Count [2, 17]: 98 | Population Apoptotic (%) [2, 18]: 0% | Population Fragmented Nuclei (%) [2, 18]: 40% | Population Healthy Nuclei (%) [2, 18]: 59% | Population Hoechst High Intensity Objects (%) [2, 18]: 10% | Population Membrane Permeable-Phenotype (%) [2, 18]: 16% | Population Mitochondria Different-Phenotype (%) [2, 18]: 42% | Population Mitotic Cells (%) [2, 18]: 0% | Population Normal (%) [2, 18]: 89% | Population Pyknosed Nuclei (%) [2, 18]: 0% | Population Tubulin-Different-Phenotype (%) [2, 18]: 96% | Total Cell Count [2, 18]: 105 | Growth Rate [3, 19]: 1 | Growth Rate [3, 4]: 0 | Growth Rate [3, 5]: 1 | Growth Rate [3, 6]: 0 | Growth Rate ([3]; 12 h, replicate number 2, timepoint 12 hours): 1 | Growth Rate [3, 7]: 0 | Growth Rate [3, 8]: 0 | Growth Rate ([3]; 24 h, replicate number 2, timepoint 24 hours): 1

Cl.Cn1c2c(c3ccc(Cl)c(Cl)c31)C(C#N)C1(CCNCC1)NC2=O (stereo unspecified)
Growth Rate [1, 5]: 0 | Growth Rate [1, 6]: 0 | Growth Rate [1, 7]: 0 | Growth Rate [1, 8]: 0 | Population Apoptotic (%) [2, 9]: 75% | Population Fragmented Nuclei (%) [2, 9]: 35% | Population Healthy Nuclei (%) [2, 9]: 51% | Population Hoechst High Intensity Objects (%) [2, 9]: 11% | Population Membrane Permeable-Phenotype (%) [2, 9]: 8% | Population Mitochondria Different-Phenotype (%) [2, 9]: 2% | Population Mitotic Cells (%) [2, 9]: 25% | Population Normal (%) [2, 9]: 88% | Population Pyknosed Nuclei (%) [2, 9]: 13% | Population Tubulin-Different-Phenotype (%) [2, 9]: 6% | Total Cell Count [2, 9]: 332 | Population Apoptotic (%) [2, 10]: 50% | Population Fragmented Nuclei (%) [2, 10]: 59% | Population Healthy Nuclei (%) [2, 10]: 33% | Population Hoechst High Intensity Objects (%) [2, 10]: 32% | Population Membrane Permeable-Phenotype (%) [2, 10]: 9% | Population Mitochondria Different-Phenotype (%) [2, 10]: 9% | Population Mitotic Cells (%) [2, 10]: 50% | Population Normal (%) [2, 10]: 67% | Population Pyknosed Nuclei (%) [2, 10]: 6% | Population Tubulin-Different-Phenotype (%) [2, 10]: 9% | Total Cell Count [2, 10]: 92 | Population Apoptotic (%) [2, 11]: 64% | Population Fragmented Nuclei (%) [2, 11]: 44% | Population Healthy Nuclei (%) [2, 11]: 40% | Population Hoechst High Intensity Objects (%) [2, 11]: 19% | Population Membrane Permeable-Phenotype (%) [2, 11]: 8% | Population Mitochondria Different-Phenotype (%) [2, 11]: 6% | Population Mitotic Cells (%) [2, 11]: 35% | Population Normal (%) [2, 11]: 80% | Population Pyknosed Nuclei (%) [2, 11]: 14% | Population Tubulin-Different-Phenotype (%) [2, 11]: 37% | Total Cell Count [2, 11]: 482 | Population Apoptotic (%) [2, 12]: 40% | Population Fragmented Nuclei (%) [2, 12]: 48% | Population Healthy Nuclei (%) [2, 12]: 39% | Population Hoechst High Intensity Objects (%) [2, 12]: 23% | Population Membrane Permeable-Phenotype (%) [2, 12]: 5% | Population Mitochondria Different-Phenotype (%) [2, 12]: 2% | Population Mitotic Cells (%) [2, 12]: 60% | Population Normal (%) [2, 12]: 76% | Population Pyknosed Nuclei (%) [2, 12]: 11% | Population Tubulin-Different-Phenotype (%) [2, 12]: 73% | Total Cell Count [2, 12]: 112 | Population Apoptotic (%) [2, 13]: 67% | Population Fragmented Nuclei (%) [2, 13]: 38% | Population Healthy Nuclei (%) [2, 13]: 50% | Population Hoechst High Intensity Objects (%) [2, 13]: 15% | Population Membrane Permeable-Phenotype (%) [2, 13]: 4% | Population Mitochondria Different-Phenotype (%) [2, 13]: 3% | Population Mitotic Cells (%) [2, 13]: 32% | Population Normal (%) [2, 13]: 84% | Population Pyknosed Nuclei (%) [2, 13]: 10% | Population Tubulin-Different-Phenotype (%) [2, 13]: 4% | Total Cell Count [2, 13]: 379 | Population Apoptotic (%) [2, 14]: 0% | Population Fragmented Nuclei (%) [2, 14]: 67% | Population Healthy Nuclei (%) [2, 14]: 31% | Population Hoechst High Intensity Objects (%) [2, 14]: 29% | Population Membrane Permeable-Phenotype (%) [2, 14]: 9% | Population Mitochondria Different-Phenotype (%) [2, 14]: 0% | Population Mitotic Cells (%) [2, 14]: 100% | Population Normal (%) [2, 14]: 70% | Population Pyknosed Nuclei (%) [2, 14]: 1% | Population Tubulin-Different-Phenotype (%) [2, 14]: 19% | Total Cell Count [2, 14]: 95 | Population Apoptotic (%) [2, 15]: 61% | Population Fragmented Nuclei (%) [2, 15]: 28% | Population Healthy Nuclei (%) [2, 15]: 55% | Population Hoechst High Intensity Objects (%) [2, 15]: 37% | Population Membrane Permeable-Phenotype (%) [2, 15]: 6% | Population Mitochondria Different-Phenotype (%) [2, 15]: 10% | Population Mitotic Cells (%) [2, 15]: 38% | Population Normal (%) [2, 15]: 62% | Population Pyknosed Nuclei (%) [2, 15]: 15% | Population Tubulin-Different-Phenotype (%) [2, 15]: 38% | Total Cell Count [2, 15]: 492 | Population Apoptotic (%) [2, 16]: 87% | Population Fragmented Nuclei (%) [2, 16]: 42% | Population Healthy Nuclei (%) [2, 16]: 42% | Population Hoechst High Intensity Objects (%) [2, 16]: 43% | Population Membrane Permeable-Phenotype (%) [2, 16]: 9% | Population Mitochondria Different-Phenotype (%) [2, 16]: 14% | Population Mitotic Cells (%) [2, 16]: 12% | Population Normal (%) [2, 16]: 56% | Population Pyknosed Nuclei (%) [2, 16]: 16% | Population Tubulin-Different-Phenotype (%) [2, 16]: 42% | Total Cell Count [2, 16]: 89 | Growth Rate [3, 19]: 0 | Growth Rate [3, 5]: 0 | Growth Rate [3, 6]: 0 | Growth Rate [3, 7]: 0 | Growth Rate [3, 8]: 0
